Experimental findings from ChEMBL document CHEMBL1938239, “Novel analgesic/anti-inflammatory agents: diarylpyrrole acetic esters endowed with nitric oxide releasing properties” (J Med Chem, 2011) are described below.

Calls of active or inactive are those of the source. The rule behind the calls is not given here.

Usually inhibition stands for the change of the read-out against control, counted positive when it falls. A high value points to strong suppression. As usually defined, the IC50 is the midpoint of a concentration-inhibition curve. Lower therefore signals inhibition by little substance. What is called Emax is the size of the effect at its maximum, as opposed to the concentration needed.

Assay [1] has as its target T1, Prostaglandin G/H synthase 1 (Mus musculus) (UniProt P22437).
T1 sequence (whole entry): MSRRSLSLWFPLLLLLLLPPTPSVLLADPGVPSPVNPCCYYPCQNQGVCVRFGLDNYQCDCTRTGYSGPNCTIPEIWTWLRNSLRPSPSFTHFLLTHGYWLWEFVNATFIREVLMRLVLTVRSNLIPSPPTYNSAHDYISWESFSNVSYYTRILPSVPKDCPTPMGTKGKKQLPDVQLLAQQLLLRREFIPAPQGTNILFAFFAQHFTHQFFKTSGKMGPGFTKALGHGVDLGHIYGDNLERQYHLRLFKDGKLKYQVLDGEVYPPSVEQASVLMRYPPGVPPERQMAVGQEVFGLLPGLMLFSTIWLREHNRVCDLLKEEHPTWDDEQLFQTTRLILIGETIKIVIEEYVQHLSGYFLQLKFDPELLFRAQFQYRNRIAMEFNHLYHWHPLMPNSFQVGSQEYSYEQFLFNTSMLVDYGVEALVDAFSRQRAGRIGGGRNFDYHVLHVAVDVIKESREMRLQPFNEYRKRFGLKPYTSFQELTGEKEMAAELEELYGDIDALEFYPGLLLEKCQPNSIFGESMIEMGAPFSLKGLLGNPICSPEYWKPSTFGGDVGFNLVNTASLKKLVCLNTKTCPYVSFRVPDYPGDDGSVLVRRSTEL
The assay is described as follows: Inhibition of COX-1-mediated PGE2 production in arachidonic acid-stimulated mouse J774 cells at 10 uM incubated for 15 mins prior to arachidonic acid-challenge by radioimmunoassay. It counts as cell-based. An outline of the steps: (§1)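 J774 murine macrophages grown in DMEM with 10% FBS and allowed to adhere for 2 h at 37 °C. Where inhibition exceeded 50%, 0.01–1 μM was also tested. Supernatant PGE2 was measured by RIA as % inhibition versus control, in triplicate wells over three experiments. IC50 came from a sigmoidal variable-slope fit.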

In assay [2] the target is T2, Prostaglandin G/H synthase 1 (Mus musculus, UniProt P22437).
T2 sequence (P22437 whole entry): T1 sequence (whole entry)
Briefly: Inhibition of COX-1-mediated PGE2 production in arachidonic acid-stimulated mouse J774 cells incubated for 15 mins prior to arachidonic acid-challenge by radioimmunoassay. It is filed as cell-based. An outline of the steps: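 J774 murine macrophages grown in DMEM with 10% FBS and allowed to adhere for 2 h at 37 °C. Cells were pretreated with compound at 10 μM for 15 min, then given 15 μM arachidonic acid for 30 min at 37 °C. Where inhibition exceeded 50%, 0.01–1 μM was also tested. Supernatant PGE2 was measured by RIA as % inhibition versus control, in triplicate wells over three experiments. IC50 came from a sigmoidal variable-slope fit.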

Assay [3] concerns the target T3, Prostaglandin G/H synthase 2 (Mus musculus, UniProt Q05769).
T3 sequence (Q05769 whole entry): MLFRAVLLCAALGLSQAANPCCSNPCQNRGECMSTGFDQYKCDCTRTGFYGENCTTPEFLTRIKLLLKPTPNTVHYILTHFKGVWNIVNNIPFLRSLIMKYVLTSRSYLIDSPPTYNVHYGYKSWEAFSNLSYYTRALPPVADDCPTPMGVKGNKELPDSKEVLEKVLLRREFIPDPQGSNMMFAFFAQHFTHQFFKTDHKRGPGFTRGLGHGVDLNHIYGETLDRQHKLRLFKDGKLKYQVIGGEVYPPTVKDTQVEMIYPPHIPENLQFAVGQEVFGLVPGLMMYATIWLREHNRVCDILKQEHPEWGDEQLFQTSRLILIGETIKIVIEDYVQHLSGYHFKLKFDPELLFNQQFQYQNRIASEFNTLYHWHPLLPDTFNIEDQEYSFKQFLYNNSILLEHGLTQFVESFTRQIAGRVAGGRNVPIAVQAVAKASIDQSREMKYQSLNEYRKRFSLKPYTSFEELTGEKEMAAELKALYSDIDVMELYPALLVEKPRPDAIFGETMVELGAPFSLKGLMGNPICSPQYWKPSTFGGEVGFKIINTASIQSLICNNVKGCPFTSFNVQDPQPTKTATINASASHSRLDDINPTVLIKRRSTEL
The assay is described as follows: Inhibition of COX-2-mediated PGE2 production in LPS-stimulated mouse J774 cells after 24 hrs by radioimmunoassay. It is filed as cell-based.

A further assay deals with J774. The assay is described as follows: Selectivity ratio of IC50 for COX1 in mouse J774 cells to IC50 for COX2 in mouse J774 cells. It counts as cell-based. An outline of the steps:
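Ratio of J774 IC50s, COX-1 over COX-2. For COX-1, cells were pretreated with compound for 15 min, then given 15 μM arachidonic acid for 30 min at 37 °C. For COX-2, cells received E. coli LPS 10 μg/mL for 24 h with compound at 0.01–10 μM. PGE2 was measured by RIA in triplicate wells over three experiments. IC50 came from a sigmoidal fit.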

Assay [4] relates to Aorta. The assay is described as follows: Vasorelaxation activity against KCl-induced contraction in isolated Wistar rat thoracic endothelium-denulated aortic rings. It counts as functional, tissue-based. The essentials: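 Endothelium-denuded thoracic aortic rings from male Wistar rats (250−350 g); denudation confirmed by <10% relaxation to 10 μM ACh. Rings precontracted with 30 mM KCl; compound added at 3-fold increasing concentrations, 1 nM to 10 μM. Isometric tension recorded. Emax given as % of KCl tone; pIC50 derived. Mean ± standard error of 6−10 experiments; repeated with 1 μM ODQ.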

For assay [5], the system named is Aorta. The assay is described as follows: Vasorelaxation activity against KCl-induced contraction in isolated Wistar rat thoracic endothelium-denulated aortic rings in the presence of guanylate cyclase inhibitor ODQ. It counts as functional, tissue-based. The essentials: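 Thoracic aortic rings from male Wistar rats (250–350 g), endothelium removed by rubbing; rings relaxing ≥10% to ACh 10 μM on KCl 30 mM tone were discarded. ODQ 1 μM was incubated, then rings were contracted with KCl 30 mM and given 3-fold increasing concentrations of 1 nM–10 μM.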

The target of assay [6] is T1, Prostaglandin G/H synthase 1 (Mus musculus). The assay is described as follows: Inhibition of COX-1-mediated PGE2 production in arachidonic acid-stimulated mouse J774 cells at 0.1 uM incubated for 15 mins prior to arachidonic acid-challenge by radioimmunoassay. It is filed as cell-based. The essentials:
as §1

For assay [7] the target is unchanged. The assay is described as follows: Inhibition of COX-1-mediated PGE2 production in arachidonic acid-stimulated mouse J774 cells at 1 uM incubated for 15 mins prior to arachidonic acid-challenge by radioimmunoassay. It counts as cell-based. An outline of the steps:
as §1

Assay [8] deals with T4, Prostaglandin G/H synthase 2 (Mus musculus) (UniProt Q05769).
T4 sequence (whole entry): T3 sequence (Q05769 whole entry)
The assay is described as follows: Inhibition of COX-2-mediated PGE2 production in LPS-stimulated mouse J774 cells at 0.001 uM after 24 hrs by radioimmunoassay. It counts as cell-based.

As to `Cc1c(CC(=O)OCCCO)cc(-c2ccc(S(C)(=O)=O)cc2)n1-c1ccc(F)cc1`, the inhibition in assay [1] was 0%. The IC50 is more than 10000 nM in assay [2] and 56 nM in assay [3]. In addition, the Ratio IC50 in the assay with J774 is more than 179.
In [1], `Cc1c(CC(=O)OCCO[N+](=O)[O-])cc(-c2ccc(S(C)(=O)=O)cc2)n1-c1ccccc1` returned an inhibition of 19%. This compound also returned an IC50 in assay [2] of more than 10000 nM. Also, the Ratio IC50 in the assay with J774 was more than 233. For the same compound, in the assay on Aorta [4], the maximum response (Emax) is 65% and half-maximal inhibition (IC50) required 1740 nM. For the same compound, the result with Aorta [5] was inactive.
For `Cc1c(CC(=O)OCCO[N+](=O)[O-])cc(-c2ccc(S(C)(=O)=O)cc2)n1-c1ccc(F)cc1`, the inhibition in [1] was found to be 0%. Also, the IC50 in assay [2] is more than 10000 nM; in assay [3] it was 29 nM; in the assay on Aorta [4], 3390 nM. In the assay on J774, the Ratio IC50 is more than 345. For the same compound, the outcome with Aorta [5] was inactive.
For the compound `Cc1c(CC(=O)OCCCO[N+](=O)[O-])cc(-c2ccc(S(C)(=O)=O)cc2)n1-c1ccc(F)cc1`, the inhibition in assay [1] came out at 28%. The IC50 in assay [2] was more than 10000 nM; in [3], 37.2 nM; with Aorta [4] it was more than 10000 nM. Further, the Ratio IC50 with J774 was more than 269. Also, the maximal response (Emax) in the assay on Aorta [4] was 41%. Moreover, in the assay on Aorta [5], the result was inactive.
Consider `Cc1c(CC(=O)O)cc(-c2ccc(S(C)(=O)=O)cc2)n1-c1ccc(F)cc1`, for which the IC50 in assay [2] was more than 10000 nM; in [3] it was 500 nM. Besides, the Ratio IC50 with J774 was more than 20.
Turning to `O=[N+]([O-])OCC(CO[N+](=O)[O-])O[N+](=O)[O-]` [NITROGLYCERIN], in the assay on Aorta [4], the maximal response (Emax) worked out at 73% and inhibition was half-maximal at 126 nM (IC50).
Compound `Cc1c(CC(=O)OCCO)cc(-c2ccc(S(C)(=O)=O)cc2)n1-c1ccc(F)cc1` registered an inhibition in [1] of 21%. The IC50 was more than 10000 nM in assay [2] and 39 nM in [3]. Also, in the assay on J774, the Ratio IC50 was more than 256.
Turning to `COc1ccc(-n2c(-c3ccc(S(C)(=O)=O)cc3)cc(CC(=O)OCCO[N+](=O)[O-])c2C)cc1`, the results for the inhibition in assay [6], in assay [7] and in assay [1] were 12%, 30% and 55%, respectively. For the same compound, the IC50 was 6400 nM in assay [2] and 178 nM with Aorta [4]. In addition, the Ratio IC50 in the assay on J774 was 37.6. The outcome with Aorta [5] was inactive.
For the compound `Cc1c(CC(=O)O)cc(-c2ccc(S(C)(=O)=O)cc2)n1-c1ccccc1`, the inhibition in assay [1] came to 0%. Further, in [2], the IC50 is more than 10000 nM. In addition, the Ratio IC50 in the assay on J774 was more than 10.
Compound `Cc1c(CC(=O)OCCO)cc(-c2ccc(S(C)(=O)=O)cc2)n1-c1ccccc1` returned an inhibition in assay [1] of 22%. For the same compound, the values for the half-inhibitory concentration (IC50) in assay [2] and in assay [3] were more than 10000 nM and 96 nM, respectively. Besides, the Ratio IC50 with J774 was more than 104.
In [1], `COc1ccc(-n2c(-c3ccc(S(C)(=O)=O)cc3)cc(CC(=O)OCCCO)c2C)cc1` came in with an inhibition of 27%. The IC50 in assay [2] was more than 10000 nM. Also, the Ratio IC50 with J774 is more than 14.3.
On to `CSc1ccc(-n2c(-c3ccc(S(C)(=O)=O)cc3)cc(CC(=O)OCCO[N+](=O)[O-])c2C)cc1`, for which the inhibition in assay [1] is 0%. Moreover, the IC50 in assay [2] is more than 10000 nM; in assay [3], 17 nM; in the assay with Aorta [4] it was 457 nM. For the same compound, in the assay on J774, the Ratio IC50 was more than 588. This compound also registered an Emax with Aorta [4] of 65%. For the same compound, the outcome in the assay on Aorta [5] was inactive.
`CSc1ccc(-n2c(-c3ccc(S(C)(=O)=O)cc3)cc(CC(=O)OCCCO[N+](=O)[O-])c2C)cc1`: the inhibition in assay [1] amounted to 0%. In addition, the half-inhibitory concentration (IC50) (in assay [2]; in the assay with Aorta [4]) was more than 10000 nM in each case. Further, the Ratio IC50 in the assay with J774 was more than 370. In addition, the outcome in the assay with Aorta [5] was inactive.
As to `Cc1c(CC(=O)OCCCO[N+](=O)[O-])cc(-c2ccc(S(C)(=O)=O)cc2)n1-c1ccccc1`, the inhibition in [1] stood at 27%. Further, the concentration for half-maximal inhibition (IC50) in [2] is more than 10000 nM; in [3] it was 42 nM; in the assay with Aorta [4], more than 10000 nM. Also, the Ratio IC50 with J774 is more than 238. Also, in the assay on Aorta [4], the Emax worked out at 44%. Moreover, in the assay on Aorta [5], the result was inactive.
Consider `COc1ccc(-n2c(-c3ccc(S(C)(=O)=O)cc3)cc(CC(=O)OCCCO[N+](=O)[O-])c2C)cc1`, for which the inhibition in [8] turned out to be 39%; in assay [7] it was 0%. The IC50 was more than 10000 nM in [2], 2.4 nM in [3] and more than 10000 nM in the assay with Aorta [4]. For the same compound, the Ratio IC50 in the assay with J774 is more than 4170. In addition, in the assay with Aorta [5], the outcome was inactive.
The compound `CSc1ccc(-n2c(-c3ccc(S(C)(=O)=O)cc3)cc(CC(=O)O)c2C)cc1` gave an inhibition in assay [1] of 45%. The IC50 was more than 10000 nM in assay [2] and 13 nM in assay [3]. For the same compound, in the assay with J774, the Ratio IC50 was more than 769.
In turn, `CSc1ccc(-n2c(-c3ccc(S(C)(=O)=O)cc3)cc(CC(=O)OCCCO)c2C)cc1` came in with an inhibition in assay [1] of 36%. This compound displayed a 50% inhibitory concentration (IC50) in assay [2] of more than 10000 nM. The Ratio IC50 in the assay on J774 is more than 38.5.
Regarding `CSc1ccc(-n2c(-c3ccc(S(C)(=O)=O)cc3)cc(CC(=O)OCCO)c2C)cc1`, the inhibition in [6] was determined as 11%; in assay [7], 40%; in assay [1], 62%. Further, half-maximal inhibition in assay [2] (IC50) required 3180 nM. Also, in the assay with J774, the Ratio IC50 turned out to be 37.4.
On to `COc1ccc(-n2c(-c3ccc(S(C)(=O)=O)cc3)cc(CC(=O)OCCO)c2C)cc1`, for which the inhibition in [1] stood at 5%. The compound also came in with an IC50 in assay [2] of more than 10000 nM. For the same compound, the Ratio IC50 in the assay with J774 was more than 9.1.
